Measurements pooled from the literature.
PSMB6/PSMB5/PSMB7: PSMB6/PSMB5/PSMB7 (Homo sapiens, UniProt P28072+P28074+Q99436)
TNKS: Poly [ADP-ribose] polymerase tankyrase-1 (TNKS, Homo sapiens, UniProt O95271)
NTRK3: NT-3 growth factor receptor (NTRK3, Homo sapiens, UniProt Q16288)

Compound	target	effect on	action	method	cell line	tested at	inhibition [%]
CCN1CCN(Cc2ccc(NC(=O)c3ccc(C)c(Oc4ccnc5[nH]ccc45)c3)cc2C(F)(F)F)CC1	Mitogen-activated protein kinase 3 (MAPK3, Homo sapiens, UniProt P27361)	target engagement in cells	inhibitor	chemoproteomics	A-375	0.5 µM	-44.6
COC(=O)[C@@]12Oc3c(c(O)cc4c3[C@@H]3C=C[C@]5(C4)C(=C(O)c4c(O)cc(C)cc4[C@@H]5OC(C)=O)C3=O)C(O)=C1C(=O)C=C[C@@H]2O	PSMB6/PSMB5/PSMB7	enzyme activity in cells	inhibitor		MCF7	20 µg/mL	13
Ic1cccc2cnccc12	TNKS	enzyme activity	inhibitor			10 µM	7
O=C(O)CC[C@@H](O)C(=O)O	Methylcytosine dioxygenase TET2 (Mus musculus, UniProt Q4JK59)	enzyme activity	inhibitor			50 mM	83
O=C(Nc1ccc2[nH]ncc2c1)c1cccc(NC(=S)Nc2ccc(C(F)(F)F)cc2)c1	NTRK3	enzyme activity	inhibitor	FRET		1 µM	17.3
OCc1cc(C(O)CNCCCCCCOCCCCc2ccccc2)ccc1O (stereo not drawn)	C-X-C chemokine receptor type 4 (CXCR4, Homo sapiens, UniProt P61073)	calcium signal	antagonist		U87.CD4.CXCR4	20 µM	15
COc1ccc(C(N)=O)cc1NC(=O)c1cccc(-c2cnc3[nH]c(=O)n(C)c3c2)c1	TNKS	enzyme activity	inhibitor			0.1 µM	0
COC(=O)c1c(O)ccc(O)c1C(=O)c1c(O)cc2c(c1O)[C@@H]1C=C[C@]3(C2)C(=C(O)c2c(O)cc(C)cc2[C@@H]3OC(C)=O)C1=O	PSMB6/PSMB5/PSMB7	enzyme activity in cells	inhibitor		MCF7	20 µg/mL	55
CN(C)C1CCN(CC#Cc2nn(C3CCCC3)c3nc(NCc4ccccc4)ncc23)C1 (stereo not drawn)	Cyclin-dependent kinase 9, with cyclin T1 (CDK9, Homo sapiens, UniProt P50750)	enzyme activity	inhibitor	FRET		0.1 µM	5
CC1=C(/C=C/C(C)=C/C=C/C(C)=C/C(=O)O)C(C)(C)CCC1	Prothrombin (Rattus norvegicus, UniProt P18292)	enzyme activity	inhibitor			200 µg/mL	92
CN1CCN(CC(=O)Nc2cccc(C(=O)Nc3ccc4[nH]ncc4c3)c2)CC1	NTRK3	enzyme activity	inhibitor	FRET		1 µM	23
CNC(=O)c1cc(Oc2ccc(NC(=O)Nc3ccc(Cl)c(C(F)(F)F)c3)cc2)ccn1	Dual specificity mitogen-activated protein kinase kinase 7 (MAP2K7, Homo sapiens, UniProt O14733)	enzyme activity	inhibitor			0.3 µM	9
